Measurements reported in ChEMBL document CHEMBL4725472, “Synthesis and Evaluation of Ginkgolic Acid Derivatives as SUMOylation Inhibitors” (ACS Med Chem Lett, 2020).
Each block holds one molecule with its values, some of them ahead of it. The source made the active and inactive calls. The rule behind the calls is not given here.

Legend:
[1] = system: PC3 (Homo sapiens); experiment: Cytotoxicity against human PC3 cells assessed as cell death at 10 to 20 uM incubated for 24 hrs by crystal violet staining based spectrophotometric analysis; conditions: dose microM 10-20, time 24.0 hrs
[2] = system: PC-3; experiment: Induction of autophagy-mediated apoptosis in human PC3 cells assessed as increase in cleave PARP level at 20 uM measured after 24 hrs by western blot analysis; assay type: functional, cell-based
In short: (§1)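 PC3 cells treated at 10 or 20 μM; cleaved PARP and LC3II levels assessed by immunoblot as apoptosis and autophagy markers.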

[3] = system: PC-3; experiment: Induction of autophagy in human PC3 cells assessed as increased of LC3-II level at 10 uM incubated for 24 hrs by Western blot analysis; assay type: functional, cell-based
In short: as §1

[4] = system: PC-3; experiment: Induction of autophagy in human PC3 cells assessed as increased of LC3-II level at 20 uM incubated for 24 hrs by Western blot analysis; assay type: functional, cell-based
In short: as §1

[5] = molecular target: Small ubiquitin-related modifier 2 (Homo sapiens) (UniProt P61956); experiment: Inhibition of SUMO2 in human PC3 cells assessed as reduction in SUMOylation level at 10 uM measured after 24 hrs by western blot analysis; assay type: cell-based; conditions: PC-3
Small ubiquitin-related modifier 2 (Homo sapiens), sequence (P61956 whole entry): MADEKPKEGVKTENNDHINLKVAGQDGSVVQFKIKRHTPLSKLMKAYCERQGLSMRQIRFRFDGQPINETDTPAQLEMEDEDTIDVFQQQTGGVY

[6] = molecular target: Small ubiquitin-related modifier 1 (Homo sapiens) (UniProt P63165); experiment: Inhibition of SUMO1 (unknown origin) assessed as reduction in SUMOylated RanGAP1 level at 50 uM incubated for 60 mins by western blot analysis
Small ubiquitin-related modifier 1 (Homo sapiens), sequence (P63165 whole entry): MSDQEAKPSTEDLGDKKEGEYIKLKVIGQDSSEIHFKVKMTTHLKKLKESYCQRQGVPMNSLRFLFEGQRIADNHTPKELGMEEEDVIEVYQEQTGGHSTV
In short: (§2)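 Cell-free RanGAP1 SUMOylation reaction; compounds dissolved in the reaction medium at 50 μM for the initial screen, then retested at 5 μM.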

[7] = molecular target: Small ubiquitin-related modifier 1 (Homo sapiens) (UniProt P63165); experiment: Inhibition of SUMO1 in human PC3 cells assessed as reduction in SUMOylation level at 10 to 20 uM measured after 24 hrs by western blot analysis; assay type: cell-based; conditions: PC-3, dose microM 10-20, time 24.0 hrs
[8] = molecular target: Small ubiquitin-related modifier 1 (Homo sapiens) (UniProt P63165); experiment: Inhibition of SUMO1 in human MDA-MB-231 cells assessed as reduction in SUMOylation level at 10 uM measured after 24 hrs by western blot analysis; assay type: cell-based
[9] = system: PC-3; experiment: Induction of autophagy-mediated apoptosis in human PC3 cells assessed as increase in cleave PARP level at 10 uM measured after 24 hrs by western blot analysis; assay type: functional, cell-based
In short: as §1

[10] = molecular target: Small ubiquitin-related modifier 1 (Homo sapiens) (UniProt P63165); experiment: Inhibition of SUMO1 (unknown origin) assessed as reduction in SUMOylated RanGAP1 level at 5 uM incubated for 60 mins by western blot analysis
In short: as §2

[11] = system: MDA-MB-231; experiment: Cytotoxicity against human MDA-MB-231 cells assessed as reduction in cell viability incubated for 48 hrs by crystal violet staining based spectrophotometric analysis; assay type: functional; conditions: MDA-MB-231, 48 h
In short: (§3)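 PC3 and MDA-MB-231 cells exposed to compounds for 48 h at 10 or 20 μM; viability compared with nontreated cells (significance P ≤ 0.05); IC50 values determined in both lines; at least three independent experiments, mean ± SEM.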

[12] = system: PC-3; experiment: Cytotoxicity against human PC3 cells assessed as reduction in cell viability incubated for 48 hrs by crystal violet staining based spectrophotometric analysis; assay type: functional; conditions: PC-3, 48 h
In short: as §3

SMILES: CCCCCCCCCCCCCc1ccc(O)c(C(=O)O)c1
inhibition [6]: inactive

SMILES: CCCCCCCCCCC/C=C/c1ccc(C(=O)O)c(O)c1
inhibition [6]: inactive

SMILES: CCCCCCCCC/C=C/c1ccc(C(=O)O)c(O)c1
inhibition [6]: inactive

SMILES: CCCCCCCCCCCCCCCc1ccc(C(=O)O)c(O)c1
inhibition [6]: inactive

SMILES: CCCCCCCCCCCCC/C=C/c1cccc(C(=O)O)c1O
inhibition [6]: inactive

SMILES: CCCCCCCCCCCCCCCc1ccc(O)c(C(=O)O)c1
inhibition [6]: inactive

SMILES: CCCCCCCCCCC/C=C/c1ccc(O)c(C(=O)O)c1
inhibition [6]: inactive

SMILES: CCCCCCCCCCCCC/C=C/c1ccc(C(=O)O)c(O)c1
inhibition [6]: inactive

SMILES: CCCCCCCCCCCCC/C=C/c1ccc(O)c(C(=O)O)c1
inhibition [6]: inactive

SMILES: CCCCCCCCC/C=C/c1ccc(O)c(C(=O)O)c1
inhibition [6]: inactive

SMILES: CCCCCCCCCCC/C=C/c1cccc(C(=O)O)c1O
inhibition [6]: inactive

More lines, main results first:

inhibition [5]: Active
inhibition [6]: Active
inhibition [7]: Active
inhibition [8]: Active
SMILES: CCCCCCCCCCCc1cccc(O)c1C(=O)O
Activity [1]: Active
Activity [2]: Active
Activity [3]: Active
Activity [4]: Active
Activity [9]: Active

inhibition [6]: Active
SMILES: CCCCCCCCCCCCC/C=C/c1cccc(O)c1C(=O)O

inhibition [6]: Active
SMILES: CCCCCCCCCCCCCCCc1cccc(O)c1C(=O)O

inhibition [6]: inactive
SMILES: CCCCCCCCCCCCCc1ccc(C(=O)O)c(O)c1

inhibition [6]: inactive
SMILES: CCCCCCc1cccc(O)c1C(=O)O

inhibition [10]: Active
inhibition [5]: Active
inhibition [6]: Active
inhibition [7]: Active
inhibition [8]: Active
SMILES: CCCCCCCCC/C=C/c1cccc(O)c1C(=O)O
Activity [1]: Active
Activity [2]: Active
Activity [3]: Active
Activity [4]: Active
Activity [9]: Active

inhibition [6]: inactive
SMILES: CCCCCCCCCCCc1ccc(C(=O)O)c(O)c1

inhibition [6]: inactive
SMILES: CCCCCCCCCCCc1cccc(C(=O)O)c1O

inhibition [5]: Active
inhibition [6]: Active
inhibition [7]: Active
inhibition [8]: Active
SMILES: CCCCCCCCCCCCCc1cccc(O)c1C(=O)O
Activity [1]: Active
Activity [2]: Active
Activity [3]: Active
Activity [4]: Active
Activity [9]: Active

inhibition [10]: Active
inhibition [5]: Active
inhibition [6]: Active
inhibition [7]: Active
inhibition [8]: Active
SMILES: CCCCCCCCCCC/C=C/c1cccc(O)c1C(=O)O
IC50 [11]: 8.2 µM
Activity [1]: Active
Activity [2]: Active
Activity [3]: Active
IC50 [12]: 10.8 µM
Activity [4]: Active
Activity [9]: Active

inhibition [6]: inactive
SMILES: CCCCCCCCCCCCCCCc1cccc(C(=O)O)c1O

inhibition [6]: inactive
SMILES: CCCCCCCCCCCc1ccc(O)c(C(=O)O)c1

inhibition [6]: inactive
SMILES: CCCC/C=C/c1cccc(O)c1C(=O)O

inhibition [6]: inactive
SMILES: CCCCCCCCc1cccc(O)c1C(=O)O

inhibition [6]: inactive
SMILES: CCCCCC/C=C/c1cccc(O)c1C(=O)O

inhibition [6]: inactive
SMILES: CCCCCCCCC/C=C/c1cccc(C(=O)O)c1O

inhibition [6]: inactive
inhibition [7]: inactive
inhibition [8]: inactive
SMILES: CCCCCCCCCCCCCc1cccc(C(=O)O)c1O
IC50 [11]: 12.8 µM
Activity [2]: Active
Activity [3]: inactive
IC50 [12]: 14.8 µM
Activity [4]: Active
Activity [9]: inactive
